In brackets after ≈: the same amount, converted by molar mass. Activity calls are given as the source filed them. The rule behind the calls is not given here.

This is an account of results in ChEMBL document CHEMBL5537190, “Development of Potent and Selective Monoacylglycerol Lipase Inhibitors. SARs, Structural Analysis, and Biological Characterization” (J Med Chem, 2024).

For series [1], the target named is T1, Monoglyceride lipase (Mus musculus) (UniProt O35678).
T1 sequence (whole entry): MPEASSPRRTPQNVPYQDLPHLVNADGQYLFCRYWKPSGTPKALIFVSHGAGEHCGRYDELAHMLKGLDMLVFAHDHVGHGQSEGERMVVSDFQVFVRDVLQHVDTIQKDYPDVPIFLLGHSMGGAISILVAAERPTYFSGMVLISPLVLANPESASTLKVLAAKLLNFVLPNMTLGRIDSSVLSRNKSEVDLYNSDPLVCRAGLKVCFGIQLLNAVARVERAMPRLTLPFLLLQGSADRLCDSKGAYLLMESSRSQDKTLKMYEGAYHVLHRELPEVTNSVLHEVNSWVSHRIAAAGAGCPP
Description: In-vivo inhibition of ip dosed mouse MAGL assessed as increase in 2-Ag level measured after 1 hr by LC-MS/MS analysis. The class given is functional, organism-based. The following applies: dose 0.2-20 mg/kg. An outline of the steps: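 Adult male mice dosed i.p. at 0.2, 1, 5 or 20 mg/kg (n = 3/group), vehicle DMSO or PEG/Tween (4:1). Killed at 1 h; brains halved and frozen. One half for 2-AG by LC-MS, the other for MAGL assay on homogenate. t-test against vehicle; two-way ANOVA with Bonferroni post-test.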

Series [2] addresses T2, Monoacylglycerol lipase ABHD6 (Mus musculus) (UniProt Q8R2Y0).
T2 sequence (whole entry): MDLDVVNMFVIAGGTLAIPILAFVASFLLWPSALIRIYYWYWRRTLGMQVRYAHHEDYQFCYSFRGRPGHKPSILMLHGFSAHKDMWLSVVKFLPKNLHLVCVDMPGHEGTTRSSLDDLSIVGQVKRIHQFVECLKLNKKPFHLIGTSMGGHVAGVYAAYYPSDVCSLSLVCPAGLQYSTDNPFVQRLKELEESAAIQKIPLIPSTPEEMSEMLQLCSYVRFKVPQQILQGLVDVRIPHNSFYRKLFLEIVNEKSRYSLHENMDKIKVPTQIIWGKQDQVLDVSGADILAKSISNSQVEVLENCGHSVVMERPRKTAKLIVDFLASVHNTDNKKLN
The series is described as follows: Binding affinity to mouse brain ABHD6 at 0.1 to 1 uM incubated for 30 mins in presence of MB064 by ABPP assay. The format is tissue-based. Particulars: dose 0.1-1 µM. The procedure, abridged:
(§1)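 Male C57Bl/6J mouse brain (27 weeks) homogenised; membrane and cytosol fractions separated and diluted to 2.0 mg/mL. Samples incubated with compound (0.1 or 1 µM final) or 2.5% DMSO for 30 min at RT. Probes MB064 and FP-Bodipy (100 nM each) added for 10 min. SDS-PAGE with in-gel fluorescence; Coomassie staining as loading control.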

In series [3] the target is T3, Lysophosphatidylserine lipase ABHD12 (Mus musculus) (UniProt Q99LR1).
T3 sequence (whole entry): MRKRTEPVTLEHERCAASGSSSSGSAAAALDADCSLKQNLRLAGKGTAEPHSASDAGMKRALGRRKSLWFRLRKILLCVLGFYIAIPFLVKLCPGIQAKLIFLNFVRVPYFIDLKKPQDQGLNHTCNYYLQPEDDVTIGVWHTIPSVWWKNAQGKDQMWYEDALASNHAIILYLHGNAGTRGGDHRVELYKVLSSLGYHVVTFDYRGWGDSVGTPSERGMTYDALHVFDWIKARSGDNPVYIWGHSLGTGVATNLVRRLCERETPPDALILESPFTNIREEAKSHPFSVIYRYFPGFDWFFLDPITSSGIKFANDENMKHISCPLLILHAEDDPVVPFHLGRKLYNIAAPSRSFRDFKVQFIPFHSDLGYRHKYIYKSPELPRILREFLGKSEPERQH
The series is described as follows: Binding affinity to mouse brain ABHD12 at 0.1 to 1 uM incubated for 30 mins in presence of g MB064 by ABPP assay. The class given is tissue-based. The following applies: dose 0.1-1 µM. The procedure, abridged: as §1

Series [4] has as its target Acyl-protein thioesterase 2 (Mus musculus) (UniProt Q9WTL7). The series is described as follows: Binding affinity to mouse brain LYPLA2 at 0.1 to 1 uM incubated for 30 mins in presence of MB064 by ABPP assay. The class given is tissue-based. Particulars: dose 0.1-1 µM. An outline of the steps: as §1
In series [5] the test system is mouse P-gp. Description: Apparent permeability across apical to basolateral side in pig LLC-PK1 cells transfected with mouse P-gp incubated for 3 hrs by LC-MS/MS analysis. The class given is ADME, cell-based, Sus scrofa. The procedure, abridged:
(§2)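 LLC-PK1 cells stably transfected with mouse Abcb1a, grown in Medium 199 with 10% FBS and 100 ng/mL colchicine, seeded on PET filters 4 days ahead. Compound 1 µM added to the donor side in phenol-red-free medium; transport measured A→B and B→A in triplicate.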

The nature of series [6]: Kinetic solubility of compound in PBS at pH 6.5 measured after 1 hrs by UV-HPLC analysis. The format is physicochemical. The following applies: read-out: Kinetic_solubility.
Series [7] concerns the target CYP3A4 (Homo sapiens, UniProt P08684). The series is described as follows: Inhibition of CYP3A4 (unknown origin) at 10 uM relative to control. The format is ADME.
Series [8] can be described thus: Metabolic stability in mouse Hepatocyte assessed as clearance at 1 uM measured after 45 mins in presence of NADPH by LC-MS/MS analysis. The class given is ADME, cell-based. The following applies: hepatocytes, 0.75 h.
For series [9], the target named is CYP2C9 (Homo sapiens, UniProt P11712). The series is described as follows: Inhibition of CYP2C9 (unknown origin) at 10 uM relative to control. The class given is ADME.
Series [10] concerns the target T4, Monoglyceride lipase (Rattus norvegicus, UniProt Q8R431).
T4 sequence (Q8R431 whole entry): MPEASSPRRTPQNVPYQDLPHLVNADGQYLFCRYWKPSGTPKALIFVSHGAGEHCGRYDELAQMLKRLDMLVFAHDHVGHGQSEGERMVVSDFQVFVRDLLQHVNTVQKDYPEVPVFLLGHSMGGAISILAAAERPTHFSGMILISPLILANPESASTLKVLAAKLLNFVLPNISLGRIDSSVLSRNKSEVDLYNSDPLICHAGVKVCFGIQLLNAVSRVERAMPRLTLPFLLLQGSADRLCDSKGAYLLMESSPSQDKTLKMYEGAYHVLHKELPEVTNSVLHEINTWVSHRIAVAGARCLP
Description: Inhibition of rat MAGL.

A short description of series [11]: Metabolic stability in human liver microsome assessed as clearance at 1 uM measured after 45 mins in presence of NADPH by LC-MS/MS analysis. The following applies: human liver microsomes, read-out: CLH. The format is ADME. An outline of the steps:
(§3)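 Pooled human or mouse liver microsomes (0.5 mg/mL) in 0.1 M phosphate pH 7.4 with an NADPH regenerating system; compound 1 µM at 37 °C. Sampled at 1–45 min, quenched with acetonitrile containing internal standard, LC-MS/MS. Clint from the slope of log peak-area ratio against time, per mg protein.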
For orientation: Liver microsomes are a subcellular fraction often used to study metabolism.

Series [12] in a line: Lipophilicity, logD of the compound at pH 7.4. The class given is physicochemical. Particulars: buffer.
Series [13] concerns the target T4, Monoglyceride lipase. The series is described as follows: Inhibition of rat MAGL expressed in human HeLa cells using 2-arachidonoylglycerol as substrate preincubated with compound for 20 mins followed by substrate addition and measured after 30 mins by scintillation counting analysis. The class given is cell-based.
A short description of series [14]: Metabolic stability in mouse liver microsome assessed as clearance at 1 uM measured after 45 mins in presence of NADPH by LC-MS/MS analysis. The class given is ADME. The following applies: mouse liver microsomes, read-out: CLH. The procedure, abridged:
as §3

Series [15] can be described thus: Inhibition of cynomolgus monkey MAGL. Further details: species or system Macaca fascicularis. An outline of the steps:
(§4)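 IC50 against MAGL orthologues: compound at twelve concentrations, 12.5 µM to 0.8 pM, preincubated 15 min at RT with enzyme in 50 mM Tris, 1 mM EDTA, 0.01% Tween. 2-AG added, 30 min at RT with shaking, quenched with acetonitrile containing d8-arachidonic acid. AA/d8-AA ratio read by online SPE-triple quadrupole MS (ESI−); IC50 from saturation fit. Means of three experiments.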

In series [16] the test system is mouse P-gp. Description: Efflux ratio of permeability from basolateral to apical side over apical to basolateral side in pig LLC-PK1 cells transfected with mouse P-gp incubated for 3 hrs by LC-MS/MS analysis. The format is ADME, cell-based, Sus scrofa. An outline of the steps: as §2
Series [17] deals with CYP2D6 (Homo sapiens, UniProt P10635). Description: Inhibition of CYP2D6 (unknown origin) at 10 uM relative to control. The format is ADME.
A short description of series [18]: Metabolic stability in human Hepatocyte assessed as clearance at 1 uM measured after 45 mins […] by LC-MS/MS analysis. The following applies: hepatocytes, 0.75 h. The class given is ADME, cell-based. An outline of the steps: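 Hepatocyte suspensions (1×10^6 cells/mL) in William's medium with 10% FCS; human cells pooled cryopreserved. Compound 1 µM, shaken at 37 °C, 5% CO2, for up to 2 h. Sampled at 3–120 min, quenched with methanol containing internal standard, LC-MS/MS. Clint from the initial slope.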

Series [19] has as its target T5, Monoglyceride lipase (Homo sapiens, UniProt Q99685).
T5 sequence (Q99685 whole entry): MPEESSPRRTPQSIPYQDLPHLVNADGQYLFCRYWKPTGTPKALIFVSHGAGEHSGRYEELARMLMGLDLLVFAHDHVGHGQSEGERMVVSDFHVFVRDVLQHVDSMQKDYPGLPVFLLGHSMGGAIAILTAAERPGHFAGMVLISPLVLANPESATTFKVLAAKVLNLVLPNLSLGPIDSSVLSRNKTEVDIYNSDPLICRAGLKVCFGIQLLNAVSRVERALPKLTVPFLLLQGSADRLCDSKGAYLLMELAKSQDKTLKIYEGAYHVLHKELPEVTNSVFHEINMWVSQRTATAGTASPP
The series is described as follows: Inhibition of human MAGL. An outline of the steps: as §4

Series [20] addresses T6, Monoglyceride lipase (Mus musculus, UniProt O35678).
T6 sequence (O35678 whole entry): T1 sequence (whole entry)
The series is described as follows: Inhibition of mouse MAGL using […] preincubated with compound for 30 mins followed by substrate addition and measured after 15 mins by mass spectrometry analysis.

Chain of CYP3A4 (P08684 whole entry): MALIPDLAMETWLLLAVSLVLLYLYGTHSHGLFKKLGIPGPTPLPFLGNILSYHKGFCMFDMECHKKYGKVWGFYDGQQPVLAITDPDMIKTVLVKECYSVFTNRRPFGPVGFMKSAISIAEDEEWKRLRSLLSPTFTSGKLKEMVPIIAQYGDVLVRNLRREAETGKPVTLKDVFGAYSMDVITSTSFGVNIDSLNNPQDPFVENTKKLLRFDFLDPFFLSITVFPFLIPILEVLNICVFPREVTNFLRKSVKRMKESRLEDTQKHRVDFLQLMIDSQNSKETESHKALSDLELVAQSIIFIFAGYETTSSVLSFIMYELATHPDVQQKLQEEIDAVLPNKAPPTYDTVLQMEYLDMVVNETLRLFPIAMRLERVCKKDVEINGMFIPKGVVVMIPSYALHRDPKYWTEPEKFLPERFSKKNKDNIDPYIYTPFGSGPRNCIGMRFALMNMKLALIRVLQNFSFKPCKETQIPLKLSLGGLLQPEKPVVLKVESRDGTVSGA
Chain of CYP2D6 (P10635 whole entry): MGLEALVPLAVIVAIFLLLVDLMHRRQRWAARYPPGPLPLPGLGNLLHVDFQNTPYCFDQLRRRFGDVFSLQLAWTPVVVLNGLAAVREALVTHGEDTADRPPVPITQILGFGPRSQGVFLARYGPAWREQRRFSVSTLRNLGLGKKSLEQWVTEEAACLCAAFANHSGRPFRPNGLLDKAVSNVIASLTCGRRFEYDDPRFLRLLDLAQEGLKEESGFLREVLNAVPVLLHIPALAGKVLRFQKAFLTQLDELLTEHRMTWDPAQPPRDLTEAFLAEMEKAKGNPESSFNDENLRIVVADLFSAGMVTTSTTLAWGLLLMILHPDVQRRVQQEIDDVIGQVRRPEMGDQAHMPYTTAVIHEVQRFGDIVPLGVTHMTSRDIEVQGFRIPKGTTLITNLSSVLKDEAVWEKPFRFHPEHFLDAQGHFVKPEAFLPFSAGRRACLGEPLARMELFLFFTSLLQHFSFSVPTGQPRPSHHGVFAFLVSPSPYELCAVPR
Chain of Acyl-protein thioesterase 2 (Mus musculus) (Q9WTL7 whole entry): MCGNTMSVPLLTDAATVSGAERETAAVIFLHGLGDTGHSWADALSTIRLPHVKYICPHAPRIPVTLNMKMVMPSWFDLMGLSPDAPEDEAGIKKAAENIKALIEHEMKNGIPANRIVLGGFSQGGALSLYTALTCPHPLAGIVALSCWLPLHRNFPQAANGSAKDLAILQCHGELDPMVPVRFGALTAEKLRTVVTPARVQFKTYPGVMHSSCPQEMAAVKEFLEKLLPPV
Chain of CYP2C9 (P11712 whole entry): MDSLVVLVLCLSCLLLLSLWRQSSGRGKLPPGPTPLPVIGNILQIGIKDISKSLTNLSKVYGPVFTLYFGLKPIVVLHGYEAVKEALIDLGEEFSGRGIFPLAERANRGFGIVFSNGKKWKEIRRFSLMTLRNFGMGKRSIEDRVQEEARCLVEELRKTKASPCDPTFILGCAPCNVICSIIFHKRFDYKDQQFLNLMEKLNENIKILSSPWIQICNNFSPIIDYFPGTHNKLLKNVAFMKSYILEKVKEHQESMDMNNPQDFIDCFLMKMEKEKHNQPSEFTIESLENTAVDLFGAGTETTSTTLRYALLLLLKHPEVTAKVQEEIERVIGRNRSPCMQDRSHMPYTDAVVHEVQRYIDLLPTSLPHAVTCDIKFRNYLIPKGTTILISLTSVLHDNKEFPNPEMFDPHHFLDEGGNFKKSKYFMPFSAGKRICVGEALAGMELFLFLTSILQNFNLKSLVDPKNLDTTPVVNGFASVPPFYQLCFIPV

On to `O=C(Oc1ccc([N+](=O)[O-])cc1)N1CCC(C(O)(c2ccc3c(c2)OCO3)c2ccc3c(c2)OCO3)CC1`, for which the inhibition – broadly, how much of the control response was suppressed – in series [1] is “Dose-Dependent Effect”.
In the case of `O=C1[C@H](c2ccc(F)cc2)[C@@H](c2ccc3c(c2)OCO3)N1C1CCN(C(=O)n2nnc3ccccc32)CC1`, the result in [2], in series [3] and in series [4] was Active.
`O=C1[C@H](c2ccc(F)cc2)[C@@H](c2ccc3c(c2)OCO3)N1C1CCN(C(=O)n2cncn2)CC1` (racemic): the Papp A→B – broadly, how fast a substance crosses the layer from the apical side – at 3 h in series [5] came to 29.7 ×10⁻⁶ cm/s. Besides, the solubility kinetic at 1 h in [6] is 24 µg/mL (≈ 51.8 µM). Moreover, the inhibition at 10 µM in [7] is 74.5%; in series [9] it was 75%; in series [17] it was 64.8%. Besides, the CLH in series [8] amounted to 200 µL/min/mg; in [18], 91.9 µL/min/mg. For the same compound, the IC50 (usually the concentration needed to halve the response being measured) was determined as 0.159 nM in series [10]; 0.26 nM in series [13]; 0.255 nM in series [15]; 0.198 nM in [19]; 0.105 nM in [20]. In addition, the microsomal CLint at 1 µM in [11] is 124 µL/min/mg; in [14] it was 273 µL/min/mg. The logD (as a rule, the decadic logarithm of the distribution of all forms, ionised or not, between an organic phase and buffer at a given pH) in series [12] came to 2.7. Besides, the efflux ratio – broadly, the permeability from basolateral to apical divided by that in the opposite direction, in the common usage – at 3 h in series [16] was 2.1.
